Data reported in ChEMBL document CHEMBL2407075, “Sulphonamido-quinoxalines: search for anticancer agent” (Eur J Med Chem, 2013).

Legend:
Type in all cases: functional
SN12C = assay: Growth inhibition of human SN12C cells assessed as cell growth at 10^-4 M after 48 hrs by sulforhodamine B assay; settings: read-out: Activity
SK-MEL-28 = assay: Growth inhibition of human SK-MEL-28 cells assessed as cell growth at 10^-4 M after 48 hrs by sulforhodamine B assay; settings: SK-MEL-28, 48 h, read-out: Activity
SF-268 = assay: Growth inhibition of human SF268 cells assessed as cell growth at 10^-4 M after 48 hrs by sulforhodamine B assay; settings: SF-268, 48 h, read-out: Activity
[1] = Growth inhibition of human EKVX cells assessed as cell growth at 10^-4 M after 48 hrs by sulforhodamine B assay; settings: read-out: Activity
How it was run: (§1)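 Five-dose NCI-60 run (0.01, 0.1, 1, 10 and 100 µM, as 10-fold dilutions from a DMSO stock made at 400× the top final level). Cells were grown in RPMI 1640 with 5% FBS and 2 mM glutamine and plated for 24 h. They were then exposed for 48 h at 37 °C and 5% CO2. TCA fixation was followed by SRB staining with A515 read-out. Percent growth was taken relative to time-zero and control plates.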

RPMI-8226 [2] = assay: Growth inhibition of human RPMI8226 cells assessed as cell growth at 10^-4 M after 48 hrs by sulforhodamine B assay; settings: RPMI-8226, 48 h, read-out: Activity
MCF7 [3] = assay: Growth inhibition of human MCF7 cells assessed as cell growth at 10^-5 M after 48 hrs by sulforhodamine B assay; settings: MCF7, 48 h, read-out: Activity
CAKI-1 = assay: Growth inhibition of human CAKI-1 cells assessed as cell growth at 10^-5 M after 48 hrs by sulforhodamine B assay; settings: CAKI-1, 48 h, read-out: Activity; how it was run: as §1
M14 = assay: Growth inhibition of human M14 cells assessed as cell growth at 10^-5 M after 48 hrs by sulforhodamine B assay; settings: M14, 48 h, read-out: Activity
SF-539 = assay: Growth inhibition of human SF539 cells assessed as cell growth at 10^-5 M after 48 hrs by sulforhodamine B assay; settings: SF-539, 48 h, read-out: Activity
HT-29 = assay: Growth inhibition of human HT-29 cells assessed as cell growth at 10^-5 M after 48 hrs by sulforhodamine B assay; settings: HT-29, 48 h, read-out: Activity
How it was run: (§2)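 Five-dose screen at NCI. Cells in RPMI 1640 with 5% FBS and 2 mM L-glutamine, seeded at 5000–40,000 cells/well and grown 24 h at 37 °C, 5% CO2 before dosing, with time-zero plates TCA-fixed. Drug diluted from DMSO stock to 0.01, 0.1, 1, 10 and 100 µM final, 48 h. Cells fixed with cold TCA (10% final), stained with 0.4% SRB and read at 515 nm. Percent growth from Tz, control and test absorbances; GI50, TGI and LC50 from dose-response curves.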

COLO 205 = assay: Growth inhibition of human COLO205 cells assessed as cell growth at 10^-5 M after 48 hrs by sulforhodamine B assay; settings: COLO 205, 48 h, read-out: Activity; how it was run: as §1
NCI-H460 = assay: Growth inhibition of human NCI-H460 cells assessed as cell growth at 10^-5 M after 48 hrs by sulforhodamine B assay; settings: NCI-H460, 48 h, read-out: Activity
RPMI-8226 [4] = assay: Growth inhibition of human RPMI8226 cells assessed as cell growth at 10^-5 M after 48 hrs by sulforhodamine B assay; settings: RPMI-8226, 48 h, read-out: Activity
TK-10 = assay: Growth inhibition of human TK10 cells assessed as cell growth at 10^-6 M after 48 hrs by sulforhodamine B assay; settings: TK-10, 48 h, read-out: Activity
RXF 393 = assay: Growth inhibition of human RXF393 cells assessed as cell growth at 10^-6 M after 48 hrs by sulforhodamine B assay; settings: RXF 393, 48 h, read-out: Activity
NCI-H522 = assay: Growth inhibition of human NCI-H522 cells assessed as cell growth at 10^-6 M after 48 hrs by sulforhodamine B assay; settings: NCI-H522, 48 h, read-out: Activity
NCI-H226 = assay: Growth inhibition of human NCI-H226 cells assessed as cell growth at 10^-6 M after 48 hrs by sulforhodamine B assay; settings: NCI-H226, 48 h, read-out: Activity
IGROV-1 = assay: Growth inhibition of human IGROV1 cells assessed as cell growth at 10^-7 M after 48 hrs by sulforhodamine B assay; settings: IGROV-1, 48 h, read-out: Activity
SR = assay: Growth inhibition of human SR cells assessed as cell growth at 10^-7 M after 48 hrs by sulforhodamine B assay; settings: read-out: Activity
MCF7 [5] = assay: Growth inhibition of human MCF7 cells assessed as cell growth at 10^-8 M after 48 hrs by sulforhodamine B assay; settings: MCF7, 48 h, read-out: Activity
PC-3 = assay: Growth inhibition of human PC3 cells assessed as cell growth at 10^-8 M after 48 hrs by sulforhodamine B assay; settings: PC-3, 48 h, read-out: Activity
SK-OV-3 = assay: Growth inhibition of human SKOV3 cells assessed as cell growth at 10^-8 M after 48 hrs by sulforhodamine B assay; settings: SK-OV-3, 48 h, read-out: Activity
OVCAR-5 = assay: Growth inhibition of human OVCAR5 cells assessed as cell growth at 10^-8 M after 48 hrs by sulforhodamine B assay; settings: OVCAR-5, 48 h, read-out: Activity
SNB-19 = assay: Growth inhibition of human SNB19 cells assessed as cell growth at 10^-8 M after 48 hrs by sulforhodamine B assay; settings: SNB-19, 48 h, read-out: Activity
SW-620 = assay: Growth inhibition of human SW620 cells assessed as cell growth at 10^-8 M after 48 hrs by sulforhodamine B assay; settings: SW-620, 48 h, read-out: Activity
HCT-116 = assay: Growth inhibition of human HCT116 cells assessed as cell growth at 10^-8 M after 48 hrs by sulforhodamine B assay; settings: HCT-116, 48 h, read-out: Activity; how it was run: as §2
BT-549 = assay: Growth inhibition of human BT549 cells after 48 hrs by sulforhodamine B assay; settings: BT-549, 48 h; for CC50: read-out: LC50 (the source's name)
How it was run: (§3)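 Adherent cells in RPMI 1640 with 5% FBS and 2 mM L-glutamine were plated at 5000–40,000 cells/well and grown 24 h. Five concentrations (0.01–100 µM, DMSO stock) were added for 48 h at 37 °C. Cells were fixed with cold TCA (10% final) and stained with SRB, read at 515 nm. GI50 came from log concentration–growth curves against time-zero and control plates.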

MCF7 [6] = assay: Growth inhibition of human MCF7 cells after 48 hrs by sulforhodamine B assay; settings: MCF7, 48 h; for CC50: read-out: LC50 (the source's name); how it was run: as §3
Malme-3M = assay: Growth inhibition of human MALME-3M cells after 48 hrs by sulforhodamine B assay; settings: read-out: LC50 (the source's name); how it was run: as §3
NCI-H322M = assay: Growth inhibition of human NCI-H322M cells after 48 hrs by sulforhodamine B assay; settings: for CC50: read-out: LC50 (the source's name); how it was run: as §3

Structure (SMILES) | growth at 100 µM (SN12C) [%] | growth at 100 µM (SK-MEL-28) [%] | growth at 100 µM (SF-268) [%] | growth at 100 µM [1] [%] | growth at 100 µM (RPMI-8226 [2]) [%] | growth at 10 µM (MCF7 [3]) [%] | growth at 10 µM (CAKI-1) [%] | growth at 10 µM (M14) [%] | growth at 10 µM (SF-539) [%] | growth at 10 µM (HT-29) [%] | growth at 10 µM (COLO 205) [%] | growth at 10 µM (NCI-H460) [%] | growth at 10 µM (RPMI-8226 [4]) [%] | growth at 1 µM (TK-10) [%] | growth at 1 µM (RXF 393) [%] | growth at 1 µM (NCI-H522) [%] | growth at 1 µM (NCI-H226) [%] | growth at 0.1 µM (IGROV-1) [%] | growth at 0.1 µM (SR) [%] | growth at 0.01 µM (MCF7 [5]) [%] | other results
O=S(=O)(Nc1ccc(Cl)cc1)c1ccc2nc(-c3ccccc3)c(-c3ccccc3)nc2c1 | 78 | 82 | 76 | 65 | 40 | -16 | -35 | -27 | 5 | -55 | -11 | -18 | -45 | 108 | 98 | 88 | 101 | 101 | 88 | 95 | growth at 0.01 µM (PC-3): 90%; growth at 0.01 µM (SK-OV-3): 95%; growth at 0.01 µM (OVCAR-5): 95%; growth at 0.01 µM (SNB-19): 100%; growth at 0.01 µM (SW-620): 93%; growth at 0.01 µM (HCT-116): 96%; CC50 (BT-549): > 100 µM; CC50 (MCF7 [6]): > 100 µM; CC50 (Malme-3M): > 100 µM; TGI (NCI-H322M): > 100 µM; CC50 (NCI-H322M): > 100 µM
O=S(=O)(Nc1ccccn1)c1ccc2nc(-c3ccccc3)c(-c3ccccc3)nc2c1 | 64 | 82 | 64 | 50 | 27 | -22 | -11 | -42 | 7 | -37 | -73 | 1 | -48 | 114 | 96 | 74 | 96 | 104 | 89 | 95 | growth at 0.01 µM (PC-3): 97%; growth at 0.01 µM (SK-OV-3): 97%; growth at 0.01 µM (OVCAR-5): 93%; growth at 0.01 µM (SNB-19): 100%; growth at 0.01 µM (SW-620): 101%; growth at 0.01 µM (HCT-116): 97%; GI50 (BT-549): 1.58 µM; CC50 (BT-549): > 100 µM; GI50 (MCF7 [6]): 2.18 µM; CC50 (MCF7 [6]): > 100 µM; CC50 (Malme-3M): > 100 µM; TGI (NCI-H322M): > 100 µM; CC50 (NCI-H322M): > 100 µM
